In ChEMBL document CHEMBL1142890, “Structure-antibacterial activity of arylcarbonyl- and arylsulfonyl-piperazine 5-triazolylmethyl oxazolidinones” (2007):
≈ marks a conversion by molar mass, not a printed value.

Key:
Staphylococcus [1] = test: Antimicrobial activity against methicillin-susceptible coagulase-negative staphylococcus by agar dilution method; assay type: functional
Procedure, shortened: (§1)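 Agar dilution per CLSI on Mueller-Hinton agar, test agents at 0.12 to 8 µg/ml; test compounds dissolved in 20% water in DMSO, linezolid in 40% water in ethanol, vancomycin in water. Clinical isolates inoculated at final 10^7 CFU/ml, incubated 35 °C for 18 h. MIC = lowest concentration completely inhibiting growth; reported as range across isolates.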

Staphylococcus aureus [2] = test: Antimicrobial activity against methicillin-susceptible Staphylococcus aureus by agar dilution method; assay type: functional; procedure, shortened: as §1
Staphylococcus aureus [3] = test: Antimicrobial activity against methicillin-resistant Staphylococcus aureus by agar dilution method; assay type: functional; procedure, shortened: as §1
Haemophilus influenzae = test: Antimicrobial activity against Haemophilus influenzae; assay type: functional
Escherichia coli = test: Antimicrobial activity against Escherichia coli ATCC 25922; assay type: functional
Staphylococcus aureus [4] = test: Antimicrobial activity against Staphylococcus aureus ATCC 25923 by agar dilution method
Moraxella catarrhalis = test: Antimicrobial activity against Moraxella catarrhalis; assay type: functional
Streptococcus pneumoniae = test: Antimicrobial activity against Streptococcus pneumoniae by agar dilution method; assay type: functional
Procedure, shortened: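 Agar dilution per CLSI on Mueller–Hinton agar holding drug dilutions from 0.12 to 8 µg/ml. Staphylococci and enterococci tested on plain MH agar, S. pneumoniae on MH agar with 5% sheep blood. Test compounds dissolved in 20% water in DMSO. Inoculum 10⁷ CFU/ml, incubated 35 °C for 18 h. MIC was the lowest concentration giving complete growth inhibition.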

Enterococcus [5] = test: Antimicrobial activity against vancomycin-sensitive Enterococcus by agar dilution method; assay type: functional; procedure, shortened: as §1
Staphylococcus [6] = test: Antimicrobial activity against methicillin-resistant coagulase-negative Staphylococcus by agar dilution method; assay type: functional; procedure, shortened: as §1
Enterococcus [7] = test: Antimicrobial activity against vancomycin-resistant Enterococcus by agar dilution method; assay type: functional; procedure, shortened: as §1
Staphylococcus aureus [8] = test: Antimicrobial activity against Staphylococcus aureus ATCC 25922 in presence of 50% human plasma […]; assay type: functional; details: ATCC 25923, Plasma, in the assay text read “ATCC 25923” for “ATCC 25922”
Procedure, shortened: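 S. aureus ATCC 25923 tested in Mueller–Hinton broth supplemented with 50% human plasma. Test compounds dissolved in 20% water in DMSO. Inoculum 10⁷ CFU/ml, incubated 35 °C for 18 h. MIC was the lowest concentration completely inhibiting growth.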

SMILES	MIC (Staphylococcus [1]) [µg/mL]	MIC (Staphylococcus aureus [2]) [µg/mL]	MIC (Staphylococcus aureus [3]) [µg/mL]	MIC (Haemophilus influenzae) [µg/mL]	MIC (Escherichia coli) [µg/mL]	MIC (Staphylococcus aureus [4]) [µg/mL]	MIC (Moraxella catarrhalis) [µg/mL]	MIC (Streptococcus pneumoniae) [µg/mL]	MIC (Enterococcus [5]) [µg/mL]	MIC (Staphylococcus [6]) [µg/mL]	MIC (Enterococcus [7]) [µg/mL]	MIC (Staphylococcus aureus [8]) [µg/mL]
O=C(C(=O)N1CCN(c2ccc(N3C[C@H](Cn4ccnn4)OC3=O)cc2F)CC1)c1cccs1	0.25 (≈ 0.516 µM)	0.25 (≈ 0.516 µM)	0.25 (≈ 0.516 µM)	≥ 8	≥ 8	0.5 (≈ 1.03 µM)	≥ 8	0.25 (≈ 0.516 µM)	0.5 (≈ 1.03 µM)	0.25 (≈ 0.516 µM)	0.25 (≈ 0.516 µM)	2
O=C(c1cccs1)N1CCN(c2ccc(N3C[C@H](Cn4ccnn4)OC3=O)cc2F)CC1	0.25 (≈ 0.548 µM)	0.5 (≈ 1.1 µM)	0.5 (≈ 1.1 µM)	≥ 8	≥ 8	0.5 (≈ 1.1 µM)	≥ 8	0.25 (≈ 0.548 µM)	0.5 (≈ 1.1 µM)	0.25 (≈ 0.548 µM)	0.5 (≈ 1.1 µM)	4
O=C1O[C@@H](Cn2ccnn2)CN1c1ccc(N2CCN(S(=O)(=O)c3cccs3)CC2)c(F)c1	0.5 (≈ 1.02 µM)	0.5 (≈ 1.02 µM)	0.5 (≈ 1.02 µM)	≥ 8	≥ 8	1 (≈ 2.03 µM)	≥ 8	1 (≈ 2.03 µM)	0.5 (≈ 1.02 µM)	0.5 (≈ 1.02 µM)	0.5 (≈ 1.02 µM)	> 8
COc1ccccc1C(=O)N1CCN(c2ccc(N3C[C@H](Cn4ccnn4)OC3=O)cc2F)CC1	0.25 (≈ 0.52 µM)	0.5 (≈ 1.04 µM)	1 (≈ 2.08 µM)	≥ 8	≥ 8	1 (≈ 2.08 µM)	≥ 8	1 (≈ 2.08 µM)	1 (≈ 2.08 µM)	0.25 (≈ 0.52 µM)	1 (≈ 2.08 µM)	4
COc1cccc(C(=O)N2CCN(c3ccc(N4C[C@H](Cn5ccnn5)OC4=O)cc3F)CC2)c1	0.25 (≈ 0.52 µM)	0.25 (≈ 0.52 µM)	0.25 (≈ 0.52 µM)	≥ 8	≥ 8	2 (≈ 4.16 µM)	≥ 8	0.25 (≈ 0.52 µM)	0.5 (≈ 1.04 µM)	0.25 (≈ 0.52 µM)	0.5 (≈ 1.04 µM)	4
O=C(c1cccc(F)c1)N1CCN(c2ccc(N3C[C@H](Cn4ccnn4)OC3=O)cc2F)CC1	0.5 (≈ 1.07 µM)	0.25 (≈ 0.534 µM)	0.25 (≈ 0.534 µM)	≥ 8	≥ 8	1 (≈ 2.13 µM)	≥ 8	0.5 (≈ 1.07 µM)	0.5 (≈ 1.07 µM)	0.5 (≈ 1.07 µM)	0.5 (≈ 1.07 µM)	4
O=C(c1cccc([N+](=O)[O-])c1)N1CCN(c2ccc(N3C[C@H](Cn4ccnn4)OC3=O)cc2F)CC1	0.5 (≈ 1.01 µM)	0.25 (≈ 0.505 µM)	0.25 (≈ 0.505 µM)	≥ 8	≥ 8	2 (≈ 4.04 µM)	≥ 8	0.25 (≈ 0.505 µM)	0.5 (≈ 1.01 µM)	0.25 (≈ 0.505 µM)	0.5 (≈ 1.01 µM)	2
O=C1O[C@@H](Cn2ccnn2)CN1c1ccc(N2CCOCC2)c(F)c1	0.5 (≈ 1.44 µM)	0.5 (≈ 1.44 µM)	0.5 (≈ 1.44 µM)	≥ 8	≥ 8	1 (≈ 2.88 µM)	≥ 8	0.5 (≈ 1.44 µM)	0.5 (≈ 1.44 µM)	0.5 (≈ 1.44 µM)	1 (≈ 2.88 µM)	1
Cc1ccc(C(=O)N2CCN(c3ccc(N4C[C@H](Cn5ccnn5)OC4=O)cc3F)CC2)cc1	0.5 (≈ 1.08 µM)	0.5 (≈ 1.08 µM)	0.5 (≈ 1.08 µM)	≥ 8	≥ 8	1 (≈ 2.15 µM)	≥ 8	2 (≈ 4.31 µM)	1 (≈ 2.15 µM)	0.5 (≈ 1.08 µM)	0.5 (≈ 1.08 µM)	8
O=C(Cc1ccccc1)N1CCN(c2ccc(N3C[C@H](Cn4ccnn4)OC3=O)cc2F)CC1	0.5 (≈ 1.08 µM)	0.5 (≈ 1.08 µM)	0.5 (≈ 1.08 µM)	≥ 8	≥ 8	2 (≈ 4.31 µM)	≥ 8	0.5 (≈ 1.08 µM)	0.5 (≈ 1.08 µM)	0.5 (≈ 1.08 µM)	1 (≈ 2.15 µM)	4
